# Shown is part of a subset that was picked to be rich in hits.
# TLR4-MyD88 BLA = inhibitors of TLR4-MyD88 association in cells, primary screen, cell-based, HeLa CL3-4, BLA complementation, FRET ratio. HeLa CL3-4 TLR4/MyD88 BLA complementation. inhibition, % at 8.4 µM. 200,000 compounds, 0.18% hits. Toll-like receptor 4 (Homo sapiens) + Myeloid differentiation primary response protein …; in the data active means inhibition above about 25%;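 further: 0% = vehicle and 100% = reference inhibitor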
# Target sequence (O00206 whole entry, looked up): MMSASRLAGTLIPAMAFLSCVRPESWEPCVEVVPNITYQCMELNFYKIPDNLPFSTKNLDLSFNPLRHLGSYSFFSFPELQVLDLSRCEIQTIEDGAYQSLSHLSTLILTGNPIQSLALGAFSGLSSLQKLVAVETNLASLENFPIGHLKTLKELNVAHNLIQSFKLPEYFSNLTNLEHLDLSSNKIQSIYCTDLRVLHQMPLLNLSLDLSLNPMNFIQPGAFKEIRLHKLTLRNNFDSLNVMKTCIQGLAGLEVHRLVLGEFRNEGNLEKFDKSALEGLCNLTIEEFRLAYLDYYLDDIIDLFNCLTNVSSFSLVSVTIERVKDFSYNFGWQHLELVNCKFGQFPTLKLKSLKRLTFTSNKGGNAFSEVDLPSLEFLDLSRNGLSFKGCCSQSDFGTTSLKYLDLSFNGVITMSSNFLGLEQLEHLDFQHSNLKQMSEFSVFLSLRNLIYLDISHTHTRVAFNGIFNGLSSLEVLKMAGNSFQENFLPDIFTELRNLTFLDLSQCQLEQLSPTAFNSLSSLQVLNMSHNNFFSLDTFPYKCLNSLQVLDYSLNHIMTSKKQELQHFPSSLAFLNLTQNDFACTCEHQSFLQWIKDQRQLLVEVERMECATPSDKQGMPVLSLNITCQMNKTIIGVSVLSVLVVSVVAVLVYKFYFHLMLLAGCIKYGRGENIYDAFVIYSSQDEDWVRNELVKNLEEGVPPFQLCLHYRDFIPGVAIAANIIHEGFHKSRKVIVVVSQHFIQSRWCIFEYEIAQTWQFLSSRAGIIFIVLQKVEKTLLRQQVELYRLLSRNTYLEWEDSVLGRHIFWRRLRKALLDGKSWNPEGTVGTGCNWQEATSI
# Target sequence (Q99836 whole entry, looked up): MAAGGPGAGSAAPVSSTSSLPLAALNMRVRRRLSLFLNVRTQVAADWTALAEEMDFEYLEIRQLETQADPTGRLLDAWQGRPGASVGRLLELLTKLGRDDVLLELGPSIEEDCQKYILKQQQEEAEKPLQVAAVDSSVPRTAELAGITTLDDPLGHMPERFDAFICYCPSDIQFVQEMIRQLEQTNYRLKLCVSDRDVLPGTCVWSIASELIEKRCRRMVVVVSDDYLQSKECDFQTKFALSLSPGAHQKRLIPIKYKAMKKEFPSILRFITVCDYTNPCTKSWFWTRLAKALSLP
# TLR9-MyD88 inh = inhibitors of TLR9-MyD88 association in cells, primary screen, cell-based, CHO, BLA complementation, fluorescence | 340,000 compounds, 0.21% hits | inhibition, % at 4.98 µM | Toll-like receptor 9 (Homo sapiens) + Myeloid differentiation primary response protein … | CCF4 FRET ratio;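 active means inhibition above the mean over all tested compounds plus 3 SD, cut at about 21% in these data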;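 further: 0% = DMSO only wells and 100% = clavulanate BLA inhibitor control wells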
# CHOP UPR activ = activators of apoptotic CHOP UPR arm, primary screen, cell-based, CHO-CHOP luciferase reporter, luminescence, uHTS. activation, % at 10 µM. UPR activation; percent of tunicamycin response over DMSO baseline. AID 449763, 2010. 330,000 compounds, 0.34% hits;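 active means at 10 µM dose, activation of 40% or more, normalized to positive control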;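 further: 100% = tunicamycin at 10 µg/mL and 0% = DMSO alone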
#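 Evaluation: % reporter activation, DMSO baseline versus tunicamycin full activation; System: CHO-CHOP luciferase reporter cell line; Input: 500 cells/well; Incubation: 6 h compound treatment, 37 °C; Measured by: Steady-Glo luciferase luminescence; Dosing: one dose, 10 µM in 0.5% DMSO; Buffer or medium: F12 medium, 10% FBS; Benchmarks: positive tunicamycin 10 µg/mL, negative DMSO alone.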
# UPR XBP1 act = activators of adaptive XBP1 UPR arm, primary screen, cell-based, CHO-XBP1 luciferase reporter, luminescence, uHTS | activation, % at 20 µM | IRE1-XBP1 UPR activation; percent of tunicamycin response, DMSO as zero | 330,000 compounds, 0.33% hits;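 active means versus positive control, 20 µM dose yields 30% or more activation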;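 further: 100% = tunicamycin at 10 µg/mL and 0% = DMSO only wells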
#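 Assay system: CHO-XBP1 luciferase reporter cells; Schedule: 6 h treatment, 37 °C; Detection: glow luminescence from Steady-Glo reagent; Benchmarks: high control tunicamycin 10 µg/mL final, low control DMSO vehicle only.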
# CHOP inh = inhibitors of CHOP promoter induction, primary screen, cell-based, unfolded protein response, luciferase reporter; AID 2732, 2010; 220,000 compounds, 3.8% hits; inhibition, % at 10 µM; CHO-K1 CHOP-promoter luciferase, tunicamycin-induced, 15-18 h;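 active means compounds that reduced the stress-induced luciferase reporter signal by more than about 70% of percent inhibition, limit read from the data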;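 further: 0% = tunicamycin plus vehicle and 100% = wells without tunicamycin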
# NOD2-RIPK2 inh = NOD2-RIPK2 binding disruptors in cells, primary screen, fluorescence, CHO cells, BLA complementation | 360,000 compounds, 0.38% hits | Receptor-interacting serine/threonine-protein kinase 2 (Homo sapiens), O43353 | CCF4 ratio | inhibition, % at 4.98 µM | AID 624267, 2012; in the data active means inhibition above about 21%;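 further: 0% = vehicle only and 100% = reference blocker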
# CHOP UPR conf = activators of apoptotic CHOP UPR arm, confirmation, cell-based, CHO-CHOP luciferase reporter, single concentration. 1,000 compounds, 64% hits. CHO-CHOP cells, CHOP-luciferase reporter luminescence; percent of tunicamycin response, DMSO as zero. shares compounds with CHOP UPR activ. AID 463112, 2010. activation, % at 10 µM; in the data active means activation above about 33%;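 further: 0% = DMSO wells and 100% = tunicamycin 10 µg/mL wells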
# * marks the source's active call; other numbers are inactive results; . = no result shown.
SMILES,TLR4-MyD88 BLA,TLR9-MyD88 inh,CHOP UPR activ,UPR XBP1 act,CHOP inh,NOD2-RIPK2 inh,CHOP UPR conf
CC(C)Cc1nc2oc3c(N4CCN(CCO)CC4)ncnc3c2c2c1CCCC2,17,0,44*,6,57,7,-1
COc1cccc(-c2cnc(C(O)c3c(C)cccc3C)[nH]2)c1 (configuration not stated),.,.,.,.,.,1,.
CC(=O)/C(=C/c1ccccc1)C(=O)Nc1ccccc1C,0,2,46*,-3,-77,-15,64*
CC1(C(=O)O)CCCN(C(=O)c2ccc(F)cc2Cl)C1 (configuration not stated),.,.,.,.,.,7,.
O=C(N/N=C(\c1ccccc1)c1cccnc1)c1cccc(F)c1,.,8,51*,-5,.,17,91*
CC(C)CCNC(=O)c1ccc2c(SCC(=O)O)c3c(nc2c1)CCCC3,10,-8,44*,-1,-22,-4,-1
N=C1CCCC1C(=S)SCCC(N)=O (configuration not stated),.,2,.,.,.,-13,.
CC(CC(=O)Nc1ccc2c(c1)c(=O)n(C)n2-c1ccccc1F)c1ccccc1 (configuration not stated),.,.,.,.,.,-12,.
Cc1ccn2cc(-c3ccc(O)c(O)c3)nc2c1,.,2,120*,-4,.,3,57*
COc1ccc(/C=C/C(=O)Oc2ccc(C)cc2)cc1,.,0,43*,29,.,-14,40*
Cc1cc(C(=O)CCl)c(C)n1CCc1ccccc1,21,.,196*,6,33,.,204*
O=C(N/N=C/c1ccccn1)c1cc(-c2ccc(Br)cc2)nc2ccccc12,.,-5,331*,-3,53,-13,265*
CCOC1=C2CN(S(=O)(=O)c3ccc(C)cc3)[C@H](c3ccccc3)C[C@H]2n2c(=O)n(-c3ccccc3)c(=O)n2C1,.,.,.,.,.,-5,.
CC1CCCCC1NC(=O)NC(=O)CCl (configuration not stated),-11,-2,42*,-2,-75,5,7
NNC(=O)c1cccc(COc2ccc(Br)cc2)c1,-5,6,-1,-3,10,-15,.
O=[n+]1c2c(n([O-])c3cc(F)c(N4CCCC4)cc31)CCC2,1,-1,41*,24,.,-9,-1
CSc1nnc(NC(=O)c2nc(S(=O)(=O)Cc3cccc(C)c3)ncc2Cl)s1,.,10,55*,-6,.,14,75*
CC1(C(=O)NCc2ccco2)Cc2c(-c3ccc(C(N)=O)cc3)ccnc2O1 (configuration not stated),.,.,.,.,.,-6,.
CCOc1ccc2c(c1)C(=NNC(=O)c1ccncc1)c1cc(OCC)ccc1-2,-12,-4,50*,5,-5,2,43*
CCN1CSC(=S)N(Cc2ccccc2)C1,.,-1,86*,0,.,-4,91*
CC1=CN2C(=N)/C(=C/c3cn(CCCOc4ccccc4C)c4ccccc34)C(=O)N=C2S1,-19,5,44*,29,62,-12,29
CC(C)c1nnc(NC(=O)c2nc(S(=O)(=O)Cc3ccccc3F)ncc2Cl)s1,.,.,56*,-9,.,.,18
CC(C)CC(=O)NC(c1ccccc1)c1c(O)ccc2ccccc12 (configuration not stated),.,-3,1,-5,.,6,.
CCOC1=C2CN(S(=O)(=O)c3ccc(C)cc3)[C@@H](c3cccs3)C[C@H]2[C@H]2C(=O)N(c3ccccc3)C(=O)[C@H]2C1,.,.,.,.,.,-4,.
CC(C)c1nc(SCC(=O)Nc2ccc3c(c2)OCCO3)c2c(=O)n(C)c(=O)n(C)c2n1,-17,-5,2,4,59,0,.
SMILES,TLR4-MyD88 BLA,TLR9-MyD88 inh,CHOP UPR activ,UPR XBP1 act,CHOP inh,NOD2-RIPK2 inh,CHOP UPR conf
CN(c1ccc(O)cc1)c1nc(-c2cccs2)cs1,-5,-4,48*,3,60,7,6
O=C(Nc1cccc(C(F)(F)F)c1)C1Cc2c(-c3ccccc3)ccnc2O1 (configuration not stated),.,.,.,.,.,5,.
CCC(C)Sc1ccc(-c2nc3cc(C)ccn3c2NC2CCCCC2)cc1 (configuration not stated),.,1,14,5,.,5,.
COc1ccc(OC)c(NC(=O)C2(C)CCN2CCc2ccccc2)c1 (configuration not stated),.,.,.,.,.,1,.
CCc1ccc(NC(=O)CSc2nc(C)cs2)cc1,.,-3,.,.,.,0,.
Cn1c2ccccc2c2cc(/C=N/NC(=O)c3ccc(O)cc3O)ccc21,.,-4,0,-4,.,0,.
CCOC(=O)C1CCN(C(=O)c2sc3ncn(CC(=O)N4CCCCC4)c(=O)c3c2C)CC1,.,0,.,.,.,-2,.
O=[N+]([O-])c1ccc(Sc2nnnn2-c2ccccc2)nc1,-3,.,126*,-1,-265,.,101*
O=C(C[C@H]1C/C=C\CC[C@H](Cc2ccc(F)cc2)C(=O)O[C@H](c2ccccc2)CNC1=O)N[C@H](CO)Cc1ccccc1,.,-4,5,-3,.,2,.
CC(C)(C)c1ccc(S(=O)(=O)/N=C2\C=C(NS(=O)(=O)c3ccccc3)C(=O)c3ccccc32)cc1,.,11,1,-1,.,2,.
CN(C)/C=C1/N=C(c2ccccc2)OC1=O,2,3,6,0,0,-14,.
Cc1ccc(-c2nn3c(C)nnc3s2)cc1NC(=O)c1ccc(-c2ccc(Cl)cc2Cl)o1,-4,3,46*,51*,81*,2,35*
Cc1c(C#N)c(NC(=O)CCl)n(Cc2ccc(F)cc2)c1C,-1,0,65*,0,-92,2,74*
CC1=C(C(=O)N2CCCCCC2)CC(CC(=O)NCC2CCCCC2)C(=O)N1Cc1ccc(F)cc1 (configuration not stated),.,.,.,.,.,-5,.
Nc1nc(Nc2ccccc2)nc2ccccc12,-6,-80,3,9,-13,-4,.
CCN(C)C1CN(Cc2cn(Cc3cccc(Cl)c3)nn2)S(=O)(=O)C1 (configuration not stated),.,.,.,.,.,-9,.
COC(=O)c1c(NC(=O)c2ccc([N+](=O)[O-])o2)sc2c1CCN(C(C)C)C2,.,8,71*,-9,.,6,56*

# Screening data: PubChem BioAssay, several laboratories
